Reference: ChEMBL document CHEMBL1145047, “Design, synthesis, and evaluation of substituted phenylpropanoic acid derivatives as human peroxisome proliferator activated receptor activators. Discovery of potent and human peroxisome proliferator activated receptor alpha subtype-selective activators” (J Med Chem, 2003)
Each block holds one compound with its values, some of them ahead of it. Active and inactive are the calls of the source. No cut-off for these calls is given here.

What was measured:
[1] = target: T1, Peroxisome proliferator-activated receptor delta (Homo sapiens) (UniProt Q03181); assay: In vitro In vitro effective concentration for agonist activity on human Peroxisome proliferator activated receptor delta-GAL4 chimeric receptor in transfected CHO-K1 cells at 10 uM; inactive; assay type: functional, cell-based
T1 sequence (whole entry): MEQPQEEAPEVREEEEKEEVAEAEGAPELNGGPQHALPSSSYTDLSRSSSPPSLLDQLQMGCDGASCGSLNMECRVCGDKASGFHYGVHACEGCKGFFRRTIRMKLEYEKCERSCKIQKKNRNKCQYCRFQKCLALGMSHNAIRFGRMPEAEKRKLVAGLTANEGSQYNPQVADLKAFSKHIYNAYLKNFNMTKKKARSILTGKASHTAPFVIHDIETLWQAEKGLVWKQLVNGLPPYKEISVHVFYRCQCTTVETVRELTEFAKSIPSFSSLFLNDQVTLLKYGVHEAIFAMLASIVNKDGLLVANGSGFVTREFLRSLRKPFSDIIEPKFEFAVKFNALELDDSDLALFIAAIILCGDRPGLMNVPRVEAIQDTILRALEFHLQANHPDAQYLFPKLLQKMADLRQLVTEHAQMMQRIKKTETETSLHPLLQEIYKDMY

[2] = target: T2, Peroxisome proliferator-activated receptor gamma (Homo sapiens) (UniProt P37231); assay: In vitro effective concentration for agonist activity on human Peroxisome proliferator activated receptor gamma-Gal4 chimeric receptor in transfected CHO-K1 cells at 10 uM; assay type: functional, cell-based
T2 sequence (whole entry): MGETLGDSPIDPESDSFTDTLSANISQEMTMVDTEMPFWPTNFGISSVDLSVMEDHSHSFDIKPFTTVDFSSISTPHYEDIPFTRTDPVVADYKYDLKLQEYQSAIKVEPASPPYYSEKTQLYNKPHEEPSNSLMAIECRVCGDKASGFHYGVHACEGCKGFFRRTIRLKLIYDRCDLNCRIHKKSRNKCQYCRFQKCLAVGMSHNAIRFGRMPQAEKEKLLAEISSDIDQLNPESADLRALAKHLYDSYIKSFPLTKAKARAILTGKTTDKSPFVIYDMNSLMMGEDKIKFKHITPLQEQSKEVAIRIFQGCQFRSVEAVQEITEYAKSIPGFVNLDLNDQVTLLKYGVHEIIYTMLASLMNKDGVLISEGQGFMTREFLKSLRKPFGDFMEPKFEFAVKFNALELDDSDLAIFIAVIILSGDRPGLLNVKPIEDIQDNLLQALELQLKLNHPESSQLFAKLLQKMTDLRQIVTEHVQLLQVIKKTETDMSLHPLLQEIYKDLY

[3] = target: T3, Peroxisome proliferator-activated receptor alpha (Homo sapiens) (UniProt Q07869); assay: Agonist activity on Gal4 chimeric human Peroxisome proliferator activated receptor alpha expressed in CHO-K1 cells; assay type: functional, cell-based
T3 sequence (whole entry): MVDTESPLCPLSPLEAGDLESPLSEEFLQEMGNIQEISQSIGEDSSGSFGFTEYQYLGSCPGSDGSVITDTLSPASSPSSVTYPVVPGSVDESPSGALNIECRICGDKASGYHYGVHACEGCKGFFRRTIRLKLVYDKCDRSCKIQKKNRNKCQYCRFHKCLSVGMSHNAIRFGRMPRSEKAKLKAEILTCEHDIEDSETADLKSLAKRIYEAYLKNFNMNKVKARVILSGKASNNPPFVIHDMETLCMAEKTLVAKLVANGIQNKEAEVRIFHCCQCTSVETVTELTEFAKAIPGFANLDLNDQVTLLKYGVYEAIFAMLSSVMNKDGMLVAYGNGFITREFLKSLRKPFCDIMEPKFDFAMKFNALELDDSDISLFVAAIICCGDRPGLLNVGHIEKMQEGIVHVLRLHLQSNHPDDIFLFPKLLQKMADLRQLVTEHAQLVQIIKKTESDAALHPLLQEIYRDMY
Summary of the method: (§1)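 GAL4–human PPAR LBD chimera, reporter assay in CHO-K1 cells. Cells seeded at 5 × 10⁴/well in Ham's F12 with 10% FCS for 24 h at 37 °C. Cotransfected for 2 h (lipofectamine) per well with 40 ng GAL4/PPAR LBD, 400 ng pFR-Luc and 5 ng pRL-TK. Compounds applied for 20 h at 37 °C, then luciferase read from cell lysates. EC50 is 50% of maximal reporter activity, from curve fit, n = 3.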

[4] = target: T4, Peroxisome proliferator-activated receptor delta (Homo sapiens, UniProt Q03181); assay: (§2) Agonist activity on Gal4 chimeric human Peroxisome proliferator activated receptor delta expressed in CHO-K1 cells; assay type: functional, cell-based
T4 sequence (Q03181 whole entry): T1 sequence (whole entry)

[5] = target: T5, Peroxisome proliferator-activated receptor alpha (Homo sapiens, UniProt Q07869); assay type: functional, cell-based
T5 sequence (Q07869 whole entry): T3 sequence (whole entry)

[6] = target: T6, Peroxisome proliferator-activated receptor gamma (Homo sapiens, UniProt P37231)
T6 sequence (P37231 whole entry): T2 sequence (whole entry)

[7] = target: T1, Peroxisome proliferator-activated receptor delta (Homo sapiens); assay: In vitro effective concentration for agonist activity on human Peroxisome proliferator activated receptor delta-GAL4 chimeric receptor in transfected CHO-K1 cells at 10 uM; inactive; assay type: functional, cell-based
[8] = target: T1, Peroxisome proliferator-activated receptor delta (Homo sapiens); assay: as §2; assay type: functional, cell-based; summary of the method: as §1
[9] = target: T1, Peroxisome proliferator-activated receptor delta (Homo sapiens); assay: In vitro effective concentration for agonist activity on human Peroxisome proliferator activated receptor delta-GAL4 chimeric receptor in transfected CHO-K1 cells; inactive; assay type: functional, cell-based; summary of the method: as §1
Rattus norvegicus [10] = assay: In vivo percent reduction on FFA of the rat at 3 mg/kg after 5 days; assay type: functional
Summary of the method: (§3)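 Male Sprague-Dawley rats, 11 weeks old, fed standard chow and water ad libitum. Drug or vehicle suspended in 0.5% w/v arabic gum and given orally once daily at 0.3, 3 or 30 mg/kg; duration is 4 days in the methods and 5 days in the table. Plasma taken in the fed state. TG, FFA and total cholesterol measured enzymatically. HDL obtained by precipitation; LDL+VLDL = total minus HDL cholesterol. Values are mean percent reduction, N = 5 or 6.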

Rattus norvegicus [11] = assay: In vivo percent reduction on FFA of the rat at 30 mg/kg after 5 days; assay type: functional; summary of the method: as §3
Rattus norvegicus [12] = assay: In vivo percent reduction on LDL+VLDL of the normal rat at 0.3 mg/kg; assay type: functional; summary of the method: as §3
Rattus norvegicus [13] = assay: In vivo percent reduction on LDL+VLDL of the normal rat at 30 mg/kg; assay type: functional; summary of the method: as §3
Rattus norvegicus [14] = assay: In vivo percent reduction on LDL+VLDL of the normal rat at 3 mg/kg; assay type: functional; summary of the method: as §3
Rattus norvegicus [15] = assay: In vivo percent reduction on LDL+VLDL of the rat at 0.3 mg/kg after 5 days; assay type: functional; summary of the method: as §3
Rattus norvegicus [16] = assay: In vivo percent reduction on LDL+VLDL of the rat at 3 mg/kg after 5 days; assay type: functional; summary of the method: as §3
Rattus norvegicus [17] = assay: In vivo percent reduction on LDL+VLDL of the rat at 30 mg/kg after 5 days; assay type: functional; summary of the method: as §3
Rattus norvegicus [18] = assay: In vivo percent reduction on TG of the normal rat at 0.3 mg/kg; assay type: functional; summary of the method: as §3
Rattus norvegicus [19] = assay: In vivo percent reduction on TG of the normal rat at 3 mg/kg; assay type: functional; summary of the method: as §3
Rattus norvegicus [20] = assay: In vivo percent reduction on TG of the normal rat at 30 mg/kg; assay type: functional; summary of the method: as §3
Rattus norvegicus [21] = assay: In vivo percent reduction on TG of the rat at 0.3 mg/kg after 5 days; assay type: functional; summary of the method: as §3
Rattus norvegicus [22] = assay: In vivo percent reduction on TG of the rat at 3 mg/kg after 5 days; assay type: functional; summary of the method: as §3
Rattus norvegicus [23] = assay: In vivo percent reduction on TG of the rat at 30 mg/kg after 5 days; assay type: functional; summary of the method: as §3
Rattus norvegicus [24] = assay: In vivo percent reduction on total cholesterol of the normal rat at 0.3 mg/kg; assay type: functional; summary of the method: as §3
Rattus norvegicus [25] = assay: In vivo percent reduction on total cholesterol of the normal rat at 30 mg/kg; assay type: functional; summary of the method: as §3
Rattus norvegicus [26] = assay: In vivo percent reduction on total cholesterol of the normal rat at 3 mg/kg; assay type: functional; summary of the method: as §3
Rattus norvegicus [27] = assay: In vivo percent reduction on total cholesterol of the rat at 0.3 mg/kg after 5 days; assay type: functional; summary of the method: as §3
Rattus norvegicus [28] = assay: In vivo percent reduction on total cholesterol of the rat at 3 mg/kg after 5 days; assay type: functional; summary of the method: as §3
Rattus norvegicus [29] = assay: In vivo percent reduction on total cholesterol of the rat at 30 mg/kg after 5 days; assay type: functional; summary of the method: as §3
Rattus norvegicus [30] = assay: In vivo percent reduction on FFA of the rat at 0.3 mg/kg after 5 days; assay type: functional; summary of the method: as §3
Rattus norvegicus [31] = assay: In vivo percent reduction on FFA of the normal rat at 0.3 mg/kg; assay type: functional; summary of the method: as §3
Rattus norvegicus [32] = assay: In vivo percent reduction on FFA of the normal rat at 30 mg/kg; assay type: functional; summary of the method: as §3
Rattus norvegicus [33] = assay: In vivo percent reduction on FFA of the normal rat at 3 mg/kg; assay type: functional; summary of the method: as §3
[34] = target: T1, Peroxisome proliferator-activated receptor delta (Homo sapiens); assay: In vitro effective concentration for agonist activity on human Peroxisome proliferator activated receptor delta-GAL4 chimeric receptor in transfected CHO-K1 cells at 10 uM; inactive

Compound: COc1ccc(CC(=O)O)cc1C(=O)NCc1ccc(C(F)(F)F)cc1
IA [1]: inactive | IA [2]: inactive | IA [3]: inactive

Compound: CCC(Cc1ccc(OC)c(C(=O)CCc2ccc(C(F)(F)F)cc2)c1)C(=O)O (configuration not stated)
IA [7]: inactive

Compound: CCCCC(Cc1ccc(OC)c(C(=O)NCc2ccc(C(F)(F)F)cc2)c1)C(=O)O (configuration not stated)
IA [9]: inactive

Compound: CC[C@@H](Cc1ccc(OC)c(C(=O)NCc2ccc(C(F)(F)F)cc2)c1)C(=O)O
Reduction (Rattus norvegicus [10]): 28% | Reduction (Rattus norvegicus [11]): 69% | Reduction (Rattus norvegicus [12]): 46% | Reduction (Rattus norvegicus [13]): 58% | Reduction (Rattus norvegicus [14]): 56% | Reduction (Rattus norvegicus [15]): 29% | Reduction (Rattus norvegicus [16]): 58% | Reduction (Rattus norvegicus [17]): 60% | Reduction (Rattus norvegicus [18]): -1% | Reduction (Rattus norvegicus [19]): 26% | Reduction (Rattus norvegicus [20]): 33% | Reduction (Rattus norvegicus [21]): 15% | Reduction (Rattus norvegicus [22]): 25% | Reduction (Rattus norvegicus [23]): 56% | Reduction (Rattus norvegicus [24]): 19% | Reduction (Rattus norvegicus [25]): 32% | Reduction (Rattus norvegicus [26]): 26% | Reduction (Rattus norvegicus [27]): 22% | Reduction (Rattus norvegicus [28]): 29% | Reduction (Rattus norvegicus [29]): 35% | Reduction (Rattus norvegicus [30]): 12% | Reduction (Rattus norvegicus [31]): 11% | Reduction (Rattus norvegicus [32]): 72% | Reduction (Rattus norvegicus [33]): 27%

Compound: CCC(Cc1ccc(OC)c(C(=O)NCc2ccc(Cl)cc2)c1)C(=O)O (configuration not stated)
IA [9]: inactive | IA [2]: inactive | EC50 [5]: 3000 nM

Compound: CCC(Cc1ccc(OC)c(C(=O)NCc2ccc(OC(F)(F)F)cc2)c1)C(=O)O (configuration not stated)
EC50 [4]: 900 nM | IA [2]: inactive | EC50 [5]: 43 nM

Compound: COc1ccc(CC2SC(=O)NC2=O)cc1C(=O)NCc1ccc(C(F)(F)F)cc1 (configuration not stated)
IA [34]: inactive

Compound: CCC(Cc1ccc(OC)c(C(=O)NCc2cccc(C(F)(F)F)c2)c1)C(=O)O (configuration not stated)
IA [7]: inactive | IA [2]: inactive | EC50 [5]: 1800 nM

Compound: CCSC(Cc1ccc(OC)c(C(=O)NCc2ccc(C(F)(F)F)cc2)c1)C(=O)O (configuration not stated)
EC50 [4]: 3000 nM | EC50 [5]: 1600 nM | EC50 [6]: 2800 nM

Compound: CC(C)(Oc1ccc(CCNC(=O)c2ccc(Cl)cc2)cc1)C(=O)O [BEZAFIBRATE]
EC50 [4]: > 143000 nM | Reduction (Rattus norvegicus [11]): 46% | Reduction (Rattus norvegicus [17]): 22% | Reduction (Rattus norvegicus [23]): 41% | Reduction (Rattus norvegicus [29]): 27%

Other lines, results leading:

EC50 [4]: 3000 nM | EC50 [5]: 90 nM | EC50 [6]: 2400 nM
Compound: CCC(Cc1ccc(OC)c(C(=O)NCc2ccc(Oc3ccccc3)cc2)c1)C(=O)O (configuration not stated)

EC50 [4]: 6600 nM | IA [2]: inactive | EC50 [5]: 1200 nM
Compound: CCC(Cc1ccc(OC)c(C(=O)NCc2ccc(OC)cc2)c1)C(=O)O (configuration not stated)

IA [8]: inactive | EC50 [5]: 2700 nM | EC50 [6]: 3000 nM
Compound: CCC(Cc1ccc(OC)c(C(=O)NCc2ccc(OCCc3ccccc3)cc2)c1)C(=O)O (configuration not stated)

IA [8]: inactive | EC50 [5]: 5600 nM | EC50 [6]: 5400 nM
Compound: CCC(Cc1ccc(OC)c(C(=O)NCc2ccc(CCc3ccccc3)cc2)c1)C(=O)O (configuration not stated)

IA [7]: inactive | EC50 [5]: 2300 nM | EC50 [6]: 10000 nM
Compound: CCC(Cc1ccc(OC)c(C(=O)NCc2ccccc2)c1)C(=O)O (configuration not stated)
